Source: ChEMBL document CHEMBL1141180, “Synthesis and antiviral activity of helioxanthin analogues” (J Med Chem, 2005)
pEC50, pIC50: −log10 of the molar value.

system: Human alphaherpesvirus 1; assay: Effective concentration to inhibit 50% of herpes simplex virus type 1 replication in a cell culture model; type: functional, organism-based; settings: not given

Going from `O=C1NCc2c1cc1c(Br)cc3c(c1c2-c1ccc2c(c1)OCO2)OCO3` to `O=C1OCc2c1cc1c(Br)cc3c(c1c2-c1ccc2c(c1)OCO2)OCO3`, the pEC50 falls from 5.19 to under 4.30.

First: O=C1OC(=O)c2c1cc1ccc3c(c1c2-c1ccc2c(c1)OCO2)OCO3
Second: CC(=O)NN1Cc2cc3ccc4c(c3c(-c3ccc5c(c3)OCO5)c2C1=O)OCO4
The pEC50 of the first is lower: under 4.30 for the first, 4.77 for the second.

Going from `O=C1c2cc3ccc4c(c3c(-c3ccc5c(c3)OCO5)c2CN1CCCO)OCO4` to `O=C1c2cc3ccc4c(c3c(-c3ccc5c(c3)OCO5)c2CN1CCCOCc1ccccc1)OCO4`, the pEC50 falls from 5.30 to 4.89 (0.41 log units). The first is the more potent here.

First: COc1ccc(-c2c(C(=O)O)c(C(N)=O)cc3ccc4c(c23)OCO4)cc1OC
Second: O=C(O)c1cc2c(I)cc3c(c2c(-c2ccc4c(c2)OCO4)c1CO)OCO3
The pEC50 of the first is higher: 6.10 for the first, under 4.30 for the second. The first is the more potent here.

`O=C(OCc1ccccc1)c1cc2ccc3c(c2c(-c2ccc4c(c2)OCO4)c1COCc1ccccc1)OCO3` showed a pEC50 of under 4.30.

system: Human alphaherpesvirus 2; assay: Effective concentration to inhibit 50% of herpes simplex virus type 2 replication in a cell culture model; type: functional, organism-based; settings: not given

`O=C1NCc2c1cc1c(Br)cc3c(c1c2-c1ccc2c(c1)OCO2)OCO3` and `O=C1OCc2c1cc1c(Br)cc3c(c1c2-c1ccc2c(c1)OCO2)OCO3` cannot be ordered by pEC50: under 4.70 for the first, under 4.30 for the second.

Going from `O=C1OC(=O)c2c1cc1ccc3c(c1c2-c1ccc2c(c1)OCO2)OCO3` to `CC(=O)NN1Cc2cc3ccc4c(c3c(-c3ccc5c(c3)OCO5)c2C1=O)OCO4`, the pEC50 rises from under 4.30 to 4.40. The second is the more potent here.

Going from `O=C1c2cc3ccc4c(c3c(-c3ccc5c(c3)OCO5)c2CN1CCCO)OCO4` to `O=C1c2cc3ccc4c(c3c(-c3ccc5c(c3)OCO5)c2CN1CCCOCc1ccccc1)OCO4`, the pEC50 falls from 5.15 to under 4.70. The first is the more potent here.

`COc1ccc(-c2c(C(=O)O)c(C(N)=O)cc3ccc4c(c23)OCO4)cc1OC` and `O=C(O)c1cc2c(I)cc3c(c2c(-c2ccc4c(c2)OCO4)c1CO)OCO3` cannot be ordered by pEC50: under 5.52 for the first, under 4.30 for the second.

For `O=C(OCc1ccccc1)c1cc2ccc3c(c2c(-c2ccc4c(c2)OCO4)c1COCc1ccccc1)OCO3`, the pEC50 was under 4.30.

system: Hepatitis B virus; assay: Effective concentration to inhibit 50% of hepatitis B virus replication in a cell culture model; type: functional, organism-based; settings: not given

`O=C1NCc2c1cc1c(Br)cc3c(c1c2-c1ccc2c(c1)OCO2)OCO3` and `O=C1OCc2c1cc1c(Br)cc3c(c1c2-c1ccc2c(c1)OCO2)OCO3` cannot be ordered by pEC50: under 5.00 for the first, under 4.40 for the second.

First: O=C1OC(=O)c2c1cc1ccc3c(c1c2-c1ccc2c(c1)OCO2)OCO3
Second: CC(=O)NN1Cc2cc3ccc4c(c3c(-c3ccc5c(c3)OCO5)c2C1=O)OCO4
The pEC50 of the first is lower: under 5.00 for the first, 7.52 for the second. The second is the more potent here.

`O=C1c2cc3ccc4c(c3c(-c3ccc5c(c3)OCO5)c2CN1CCCO)OCO4` and `O=C1c2cc3ccc4c(c3c(-c3ccc5c(c3)OCO5)c2CN1CCCOCc1ccccc1)OCO4` cannot be ordered by pEC50: under 6.05 for the first, under 4.70 for the second.

Compared with `COc1ccc(-c2c(C(=O)O)c(C(N)=O)cc3ccc4c(c23)OCO4)cc1OC`, `O=C(OCc1ccccc1)c1cc2ccc3c(c2c(-c2ccc4c(c2)OCO4)c1COCc1ccccc1)OCO3` is lower in pEC50: 6.10 for the first, under 5.00 for the second. The first is the more potent here.

system: Hepatitis C virus; assay: Effective concentration to inhibit 50% of hepatitis C virus replication in a cell culture model; type: functional, organism-based, Hepacivirus hominis; settings: not given
In short: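 HCV replicon Huh-Luc/neo cells grown to confluence, then treated with varying drug concentrations in DMEM with 10% dFBS for 3 days. Medium was removed and cells lysed in passive lysis buffer, shaken 15 min at room temperature. Lysate was mixed with luciferase substrate and luminescence read immediately as the measure of replicon activity.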

Going from `O=C1NCc2c1cc1c(Br)cc3c(c1c2-c1ccc2c(c1)OCO2)OCO3` to `O=C1OCc2c1cc1c(Br)cc3c(c1c2-c1ccc2c(c1)OCO2)OCO3`, the pEC50 falls from 5.00 to under 5.00. The first is the more potent here.

`O=C1OC(=O)c2c1cc1ccc3c(c1c2-c1ccc2c(c1)OCO2)OCO3` and `CC(=O)NN1Cc2cc3ccc4c(c3c(-c3ccc5c(c3)OCO5)c2C1=O)OCO4` cannot be ordered by pEC50: under 5.00 for the first, under 5.00 for the second.

Going from `O=C1c2cc3ccc4c(c3c(-c3ccc5c(c3)OCO5)c2CN1CCCO)OCO4` to `O=C1c2cc3ccc4c(c3c(-c3ccc5c(c3)OCO5)c2CN1CCCOCc1ccccc1)OCO4`, the pEC50 rises from under 5.00 to 5.00.

First: COc1ccc(-c2c(C(=O)O)c(C(N)=O)cc3ccc4c(c23)OCO4)cc1OC
Second: O=C(O)c1cc2c(I)cc3c(c2c(-c2ccc4c(c2)OCO4)c1CO)OCO3
The pEC50 of the first is 0.52 log units higher: 5.52 for the first, 5.00 for the second. The first is the more potent here.

With `O=C(OCc1ccccc1)c1cc2ccc3c(c2c(-c2ccc4c(c2)OCO4)c1COCc1ccccc1)OCO3` the pEC50 was 5.00.

system: not listed separately; assay: Effective concentration to inhibit 50% of human immunodeficiency virus replication in a cell culture model; type: functional; settings: not given

`O=C1NCc2c1cc1c(Br)cc3c(c1c2-c1ccc2c(c1)OCO2)OCO3` and `O=C1OCc2c1cc1c(Br)cc3c(c1c2-c1ccc2c(c1)OCO2)OCO3` cannot be ordered by pEC50: under 4.27 for the first, under 4.00 for the second.

`O=C1OC(=O)c2c1cc1ccc3c(c1c2-c1ccc2c(c1)OCO2)OCO3` and `CC(=O)NN1Cc2cc3ccc4c(c3c(-c3ccc5c(c3)OCO5)c2C1=O)OCO4` cannot be ordered by pEC50: under 4.00 for the first, under 4.60 for the second.

`O=C1c2cc3ccc4c(c3c(-c3ccc5c(c3)OCO5)c2CN1CCCO)OCO4` and `O=C1c2cc3ccc4c(c3c(-c3ccc5c(c3)OCO5)c2CN1CCCOCc1ccccc1)OCO4` cannot be ordered by pEC50: under 5.10 for the first, under 4.55 for the second.

`COc1ccc(-c2c(C(=O)O)c(C(N)=O)cc3ccc4c(c23)OCO4)cc1OC` and `O=C(O)c1cc2c(I)cc3c(c2c(-c2ccc4c(c2)OCO4)c1CO)OCO3` cannot be ordered by pEC50: under 5.00 for the first, under 4.10 for the second.

Work on `O=C(OCc1ccccc1)c1cc2ccc3c(c2c(-c2ccc4c(c2)OCO4)c1COCc1ccccc1)OCO3` yielded a pEC50 of under 4.00.

system: Human gammaherpesvirus 4; assay: Effective concentration to inhibit 50% of epstein Barr virus replication in a cell culture model; type: functional, organism-based; settings: not given

`O=C1NCc2c1cc1c(Br)cc3c(c1c2-c1ccc2c(c1)OCO2)OCO3` and `O=C1OCc2c1cc1c(Br)cc3c(c1c2-c1ccc2c(c1)OCO2)OCO3` cannot be ordered by pEC50: under 4.70 for the first, under 4.82 for the second.

`O=C1OC(=O)c2c1cc1ccc3c(c1c2-c1ccc2c(c1)OCO2)OCO3` and `CC(=O)NN1Cc2cc3ccc4c(c3c(-c3ccc5c(c3)OCO5)c2C1=O)OCO4` cannot be ordered by pEC50: under 4.70 for the first, under 4.70 for the second.

`O=C1c2cc3ccc4c(c3c(-c3ccc5c(c3)OCO5)c2CN1CCCO)OCO4` and `O=C1c2cc3ccc4c(c3c(-c3ccc5c(c3)OCO5)c2CN1CCCOCc1ccccc1)OCO4` cannot be ordered by pEC50: under 4.70 for the first, under 4.70 for the second.

`COc1ccc(-c2c(C(=O)O)c(C(N)=O)cc3ccc4c(c23)OCO4)cc1OC` and `O=C(O)c1cc2c(I)cc3c(c2c(-c2ccc4c(c2)OCO4)c1CO)OCO3` cannot be ordered by pEC50: under 4.70 for the first, under 4.70 for the second.

With `O=C(OCc1ccccc1)c1cc2ccc3c(c2c(-c2ccc4c(c2)OCO4)c1COCc1ccccc1)OCO3` the pEC50 was under 4.70.

system: not listed separately; assay: Effective concentration to inhibit 50% of cytomegalovirus (CMV) replication in a cell culture model; type: functional; settings: not given

Going from `O=C1OC(=O)c2c1cc1ccc3c(c1c2-c1ccc2c(c1)OCO2)OCO3` to `O=C(O)c1cc2c(I)cc3c(c2c(-c2ccc4c(c2)OCO4)c1CO)OCO3`, the pEC50 falls from 4.75 to under 4.70. The first is the more potent here.

system: CCRF-CEM; assay: Cytotoxicity against CEM cell lines of human; type: functional; settings: read-out: ID50 (the source's name)

Going from `O=C1NCc2c1cc1c(Br)cc3c(c1c2-c1ccc2c(c1)OCO2)OCO3` to `O=C1OCc2c1cc1c(Br)cc3c(c1c2-c1ccc2c(c1)OCO2)OCO3`, the pIC50 falls from 4.42 to 4.00 (0.42 log units). The first is the more potent here.

First: O=C1OC(=O)c2c1cc1ccc3c(c1c2-c1ccc2c(c1)OCO2)OCO3
Second: CC(=O)NN1Cc2cc3ccc4c(c3c(-c3ccc5c(c3)OCO5)c2C1=O)OCO4
The pIC50 of the first is lower: under 4.30 for the first, 4.49 for the second.

Going from `O=C1c2cc3ccc4c(c3c(-c3ccc5c(c3)OCO5)c2CN1CCCO)OCO4` to `O=C1c2cc3ccc4c(c3c(-c3ccc5c(c3)OCO5)c2CN1CCCOCc1ccccc1)OCO4`, the pIC50 falls from 5.22 to 4.17 (1.05 log units).

First: COc1ccc(-c2c(C(=O)O)c(C(N)=O)cc3ccc4c(c23)OCO4)cc1OC
Second: O=C(O)c1cc2c(I)cc3c(c2c(-c2ccc4c(c2)OCO4)c1CO)OCO3
The pIC50 of the first is higher: 5.52 for the first, under 4.00 for the second. The first is the more potent here.

In the case of `O=C(OCc1ccccc1)c1cc2ccc3c(c2c(-c2ccc4c(c2)OCO4)c1COCc1ccccc1)OCO3`, the pIC50 was 4.30.

system: MT2; assay: Cytotoxicity against MT-2 cell lines of human; type: functional; settings: read-out: ID50 (the source's name)

First: O=C1NCc2c1cc1c(Br)cc3c(c1c2-c1ccc2c(c1)OCO2)OCO3
Second: O=C1OCc2c1cc1c(Br)cc3c(c1c2-c1ccc2c(c1)OCO2)OCO3
The pIC50 of the first is higher: 4.27 for the first, under 4.00 for the second. The first is the more potent here.

First: O=C1OC(=O)c2c1cc1ccc3c(c1c2-c1ccc2c(c1)OCO2)OCO3
Second: CC(=O)NN1Cc2cc3ccc4c(c3c(-c3ccc5c(c3)OCO5)c2C1=O)OCO4
The pIC50 of the first is lower: under 4.00 for the first, 4.60 for the second.

Going from `O=C1c2cc3ccc4c(c3c(-c3ccc5c(c3)OCO5)c2CN1CCCO)OCO4` to `O=C1c2cc3ccc4c(c3c(-c3ccc5c(c3)OCO5)c2CN1CCCOCc1ccccc1)OCO4`, the pIC50 falls from 5.10 to 4.55 (0.55 log units). The first is the more potent here.

First: COc1ccc(-c2c(C(=O)O)c(C(N)=O)cc3ccc4c(c23)OCO4)cc1OC
Second: O=C(O)c1cc2c(I)cc3c(c2c(-c2ccc4c(c2)OCO4)c1CO)OCO3
The pIC50 of the first is 0.90 log units higher: 5.00 for the first, 4.10 for the second. The first is the more potent here.

In the case of `O=C(OCc1ccccc1)c1cc2ccc3c(c2c(-c2ccc4c(c2)OCO4)c1COCc1ccccc1)OCO3`, the pIC50 was 4.00.
